Assays:
[1] = Cytotoxicity against mock-infected human MT4 cells after 4 days by MTT assay; format: cell-based
Outline: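 Mock-infected MT-4 cells, 1 × 10⁴ per well in RPMI 1640 with 10% FCS, 37 °C, 5% CO₂. Exposed to serial compound dilutions from a 100 mM DMSO stock diluted in medium, in parallel with the antiviral assay. Viability read by MTT. CC₅₀ taken as concentration reducing viability of mock-infected cells by 50%.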

[2] = system: Human immunodeficiency virus 1; test: Antiviral activity against wild type HIV1 3B assessed as protection as protection against virus-induced cytopathogenicity after 4 days by MTT assay; format: functional; conditions: Human immunodeficiency virus 1, 3B, 96 h
Outline: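 HIV-1 IIIB from supernatants of persistently infected H9/IIIB cells. MT-4 cells, 1 × 10⁴ per well in RPMI 1640 with 10% FCS, exposed to serial compound dilutions (100 mM DMSO stock diluted in medium). Virus inoculum sized in CCID₅₀ to give complete cytopathogenicity by day 4. Incubated at 37 °C, then viability read by MTT. EC₅₀ taken as concentration giving 50% protection from virus-induced cytopathogenicity.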

[3] = system: Human immunodeficiency virus 1; test: Antiviral activity against NNRTI-resistant HIV1 with reverse transcriptase Y181C mutation in human MT4 cells assessed as protection against virus-induced cytopathogenicity after 4 days by MTT assay; format: functional, organism-based; conditions: Human immunodeficiency virus 1, MT4, 96 h
Outline: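 Y181C virus (NIH N119) came from an AZT-sensitive clinical isolate passaged in CEM then MT-4 cells with nevirapine; stock 1.2×10⁸ CCID50/mL. It infected 1×10⁴ MT-4 cells/well (RPMI 1640, 10% FCS, 37 °C, 5% CO2) with compound dilutions from 100 mM DMSO stock, at a dose giving full cytopathogenicity by day 4. Readout MTT; EC50 = 50% protection.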

[4] = system: Human immunodeficiency virus 1; test: Antiviral activity against NNRTI-resistant HIV1 3B with reverse transcriptase K103N+Y181C mutation in human MT4 cells assessed as protection against virus-induced cytopathogenicity after 4 days by MTT assay; format: functional, organism-based; conditions: Human immunodeficiency virus 1, 3B, MT4, 96 h
Outline: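 MT-4 cells (RPMI 1640, 10% FCS, 37 °C, 5% CO2), 1×10⁴/well, with compound serial dilutions from 100 mM DMSO stock, infected with K103N+Y181C virus (NIH A17, from IIIB passaged in H9 cells with BI-RG 587; stock 2.1×10⁷ CCID50/mL) at dose giving full cytopathogenicity by day 4. MTT viability; EC50 = 50% protection.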

[5] = system: Human immunodeficiency virus 1; test: Antiviral activity against NNRTI-resistant HIV1 3B with reverse transcriptase K103R+V179D+P225H mutation in human MT4 cells assessed as protection against virus-induced cytopathogenicity after 4 days by MTT assay; format: functional, organism-based; conditions: Human immunodeficiency virus 1, 3B, MT4, 96 h
Outline: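 K103R+V179D+P225H (EFV^R) virus, from IIIB passaged in MT-4 cells under efavirenz; stock 4.0×10⁷ CCID50/mL. Added to 1×10⁴ MT-4 cells/well (RPMI 1640, 10% FCS, 37 °C, 5% CO2) with compound dilutions from 100 mM DMSO stock, amount causing complete cytopathogenicity at day 4. Viability by MTT; EC50 = concentration giving 50% protection.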

SMILES | CC50 at 96 h [1] | EC50 [2] | EC50 [3] | EC50 [4] | EC50 [5]
O=c1c2ccccc2sn1/N=C/c1cccc([N+](=O)[O-])c1 | > 100 µM | 36 µM | 13 µM | 57 µM | 11 µM
Cc1ccc2sn(/N=C/c3ccccc3)c(=O)c2c1 | 44 µM | ≥ 33 µM | ≥ 33 µM | > 44 µM | ≥ 33 µM
Cc1ccc2sn(/N=C/c3cccc(F)c3)c(=O)c2c1 | 30 µM | > 30 µM | > 30 µM | > 30 µM | > 30 µM
Cc1ccc2sn(/N=C/c3ccccc3F)c(=O)c2c1 | 18 µM | > 18 µM | > 18 µM | > 18 µM | > 18 µM
Cc1ccc2sn(/N=C/c3cccc(O)c3)c(=O)c2c1 | 16 µM | > 16 µM | > 16 µM | > 16 µM | 8.4 µM
O=c1c2ccccc2sn1/N=C/c1cccc(O)c1 | 15 µM | > 15 µM | > 15 µM | > 15 µM | > 15 µM
O=c1c2ccccc2sn1/N=C/c1ccccc1 | 17 µM | 11 µM | > 17 µM | > 17 µM | 8.6 µM
Cc1ccc2sn(/N=C/c3ccco3)c(=O)c2c1 | 18 µM | > 18 µM | > 18 µM | > 18 µM | > 18 µM
COc1cc(/C=N/n2sc3ccc(C)cc3c2=O)ccc1O | 16 µM | > 16 µM | > 16 µM | > 16 µM | > 16 µM
O=c1c2ccccc2sn1/N=C/c1ccccc1O | 18 µM | > 18 µM | > 18 µM | > 18 µM | > 18 µM
O=c1c2ccccc2sn1/N=C/c1ccc(Cl)cc1 | 26 µM | > 26 µM | ≥ 11 µM | > 26 µM | 2.9 µM
Cc1ccc2sn(/N=C/c3ccc(O)c(O)c3)c(=O)c2c1 | 49 µM | > 49 µM | > 49 µM | > 49 µM | > 49 µM
COc1ccc(/C=N/n2sc3ccccc3c2=O)cc1 | 19 µM | > 19 µM | > 19 µM | > 19 µM | > 19 µM
O=c1c2ccccc2sn1/N=C/c1ccccc1Cl | 47 µM | 20 µM | 26 µM | > 47 µM | 24 µM
CCCCCCCCCCC/C=N/n1sc2ccccc2c1=O | 17 µM | > 17 µM | > 17 µM | > 17 µM | > 17 µM
Cc1ccc2sn(/N=C/C=C/c3ccccc3)c(=O)c2c1 | 19 µM | > 19 µM | > 19 µM | > 19 µM | > 19 µM
COc1ccc(/C=N/n2sc3ccc(C)cc3c2=O)cc1 | 55 µM | > 55 µM | > 55 µM | > 55 µM | > 55 µM
O=c1c2ccccc2sn1/N=C/c1ccc(O)cc1 | 18 µM | > 18 µM | > 18 µM | > 18 µM | 8.4 µM
Cc1ccc2sn(/N=C/c3cccc([N+](=O)[O-])c3)c(=O)c2c1 | > 100 µM | 48 µM | 32 µM | 83 µM | 18 µM
O=c1c2ccccc2sn1/N=C/c1cccc(Cl)c1 | > 100 µM | 100 µM | ≥ 100 µM | ≥ 100 µM | 68 µM
O=c1c2ccccc2sn1/N=C/c1ccc(O)c(O)c1 | 44 µM | > 44 µM | > 44 µM | > 44 µM | > 44 µM
